Several values for one entry are separate records, joined by “and”; a condition that tells them apart may be missing. Identical values can stand only once. Blank lines part the entries; values can stand above or below the molecule they belong to.
Experiments:
Rattus norvegicus [1] = test: Distribution of the [125I]-labeled compound in heart tissue of female Fischer 344 rat 5 min after intravenous administration.; assay type: ADME, organism-based; conditions: in vivo
In short: (§1)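 Tissues were sampled at the stated times after injection. Radioactivity is expressed as mean (range) percent injected dose/g tissue. Heart:blood ratios were calculated from these tissue values.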

Rattus norvegicus [2] = test: Distribution of the [125I]-labeled compound in liver of female Fischer 344 rat 1 hr after intravenous administration.; assay type: ADME, organism-based; conditions: in vivo; in short: as §1
Rattus norvegicus [3] = test: Distribution of the [125I]-labeled compound in liver of female Fischer 344 rat 2 hr after intravenous administration.; assay type: ADME, organism-based; conditions: in vivo; in short: as §1
Rattus norvegicus [4] = test: Distribution of the [125I]-labeled compound in blood of female Fischer 344 rat 1 day after intravenous administration.; assay type: ADME, organism-based; conditions: in vivo, 24 h; in short: as §1
Rattus norvegicus [5] = test: Distribution of the [125I]-labeled compound in lungs of female Fischer 344 rat 1 hr after intravenous administration.; assay type: ADME, organism-based, Lung; conditions: in vivo; in short: as §1
Rattus norvegicus [6] = test: Ratio of the distribution of [125I]-labeled compound in heart/blood of female Fischer 344 rat 4 hr after intravenous administration.; assay type: ADME, organism-based; conditions: other tissue; in short: as §1
Rattus norvegicus [7] = test: Distribution of the [125I]-labeled compound in blood of female Fischer 344 rat 5 min after intravenous administration.; assay type: ADME, organism-based; conditions: in vivo; in short: as §1
Rattus norvegicus [8] = test: Distribution of the [125I]-labeled compound in kidney of female Fischer 344 rat 1 day after intravenous administration.; assay type: ADME, organism-based; conditions: in vivo, 24 h; in short: as §1
Rattus norvegicus [9] = test: Distribution of the [125I]-labeled compound in liver of female Fischer 344 rat 4 hr after intravenous administration.; assay type: ADME, organism-based; conditions: in vivo; in short: as §1
Rattus norvegicus [10] = test: Distribution of the [125I]-labeled compound in liver of female Fischer 344 rat 1 day after intravenous administration.; assay type: ADME, organism-based; conditions: in vivo, 24 h; in short: as §1
Rattus norvegicus [11] = test: Distribution of the [125I]-labeled compound in blood of female Fischer 344 rat 30 min after intravenous administration.; assay type: ADME, organism-based; conditions: in vivo, 0.5 h; in short: as §1
Rattus norvegicus [12] = test: Distribution of the [125I]-labeled compound in kidney of female Fischer 344 rat 2 hr after intravenous administration.; assay type: ADME, organism-based; conditions: in vivo; in short: as §1
Rattus norvegicus [13] = test: Distribution of the [125I]-labeled compound in heart tissue of female Fischer 344 rat 1 day after intravenous administration.; assay type: ADME, organism-based; conditions: in vivo, 24 h; in short: as §1
Rattus norvegicus [14] = test: Distribution of the [125I]-labeled compound in thyroid of female Fischer 344 rat 30 min after intravenous administration.; assay type: ADME, organism-based, Thyroid gland; conditions: in vivo, 0.5 h; in short: as §1
Rattus norvegicus [15] = test: Distribution of the [125I]-labeled compound in kidney of female Fischer 344 rat 1 hr after intravenous administration.; assay type: ADME, organism-based; conditions: in vivo; in short: as §1
Rattus norvegicus [16] = test: Distribution of the [125I]-labeled compound in blood of female Fischer 344 rat 1 hr after intravenous administration.; assay type: ADME, organism-based; conditions: in vivo; in short: as §1
Rattus norvegicus [17] = test: Ratio of the distribution of [125I]-labeled compound in heart/blood of female Fischer 344 rat 2 hr after intravenous administration.; assay type: ADME, organism-based; conditions: other tissue; in short: as §1
Rattus norvegicus [18] = test: Distribution of the [125I]-labeled compound in lungs of female Fischer 344 rat 30 min after intravenous administration.; assay type: ADME, organism-based, Lung; conditions: in vivo, 0.5 h; in short: as §1
Rattus norvegicus [19] = test: Distribution of the [125I]-labeled compound in kidney of female Fischer 344 rat 5 min after intravenous administration.; assay type: ADME, organism-based; conditions: in vivo; in short: as §1
Rattus norvegicus [20] = test: Distribution of the [125I]-labeled compound in thyroid of female Fischer 344 rat 5 min after intravenous administration.; assay type: ADME, organism-based, Thyroid gland; conditions: in vivo; in short: as §1
Rattus norvegicus [21] = test: Distribution of the [125I]-labeled compound in heart tissue of female Fischer 344 rat 2 hr after intravenous administration.; assay type: ADME, organism-based; conditions: in vivo; in short: as §1
Rattus norvegicus [22] = test: Distribution of the [125I]-labeled compound in heart tissue of female Fischer 344 rat 4 hr after intravenous administration.; assay type: ADME, organism-based; conditions: in vivo; in short: as §1
Rattus norvegicus [23] = test: Ratio of the distribution of [125I]-labeled compound in heart/blood of female Fischer 344 rat 5 min after intravenous administration.; assay type: ADME, organism-based; conditions: in vivo; in short: as §1
Rattus norvegicus [24] = test: Distribution of the [125I]-labeled compound in thyroid of female Fischer 344 rat 4 hr after intravenous administration.; assay type: ADME, organism-based, Thyroid gland; conditions: in vivo; in short: as §1
Rattus norvegicus [25] = test: Distribution of the [125I]-labeled compound in liver of female Fischer 344 rat 30 min after intravenous administration.; assay type: ADME, organism-based; conditions: in vivo, 0.5 h; in short: as §1
Rattus norvegicus [26] = test: Distribution of the [125I]-labeled compound in thyroid of female Fischer 344 rat 1 hr after intravenous administration.; assay type: ADME, organism-based, Thyroid gland; conditions: in vivo; in short: as §1
Rattus norvegicus [27] = test: Distribution of the [125I]-labeled compound in lungs of female Fischer 344 rat 1 day after intravenous administration.; assay type: ADME, organism-based, Lung; conditions: in vivo, 24 h; in short: as §1
Rattus norvegicus [28] = test: Distribution of the [125I]-labeled compound in heart tissue of female Fischer 344 rat 30 min after intravenous administration.; assay type: ADME, organism-based; conditions: in vivo, 0.5 h; in short: as §1
Rattus norvegicus [29] = test: Distribution of the [125I]-labeled compound in kidney of female Fischer 344 rat 30 min after intravenous administration.; assay type: ADME, organism-based; conditions: in vivo, 0.5 h; in short: as §1
Rattus norvegicus [30] = test: Distribution of the [125I]-labeled compound in heart tissue of female Fischer 344 rat 1 hr after intravenous administration.; assay type: ADME, organism-based; conditions: in vivo; in short: as §1
Rattus norvegicus [31] = test: Distribution of the [125I]-labeled compound in lungs of female Fischer 344 rat 5 min after intravenous administration.; assay type: ADME, organism-based, Lung; conditions: in vivo; in short: as §1
Rattus norvegicus [32] = test: Distribution of the [125I]-labeled compound in blood of female Fischer 344 rat 2 hr after intravenous administration.; assay type: ADME, organism-based; conditions: in vivo; in short: as §1
Rattus norvegicus [33] = test: Distribution of the [125I]-labeled compound in kidney of female Fischer 344 rat 4 hr after intravenous administration.; assay type: ADME, organism-based; conditions: in vivo; in short: as §1
Rattus norvegicus [34] = test: Distribution of the [125I]-labeled compound in liver of female Fischer 344 rat 5 min after intravenous administration.; assay type: ADME, organism-based; conditions: in vivo; in short: as §1
Rattus norvegicus [35] = test: Distribution of the [125I]-labeled compound in thyroid of female Fischer 344 rat 2 hr after intravenous administration.; assay type: ADME, organism-based, Thyroid gland; conditions: in vivo; in short: as §1
Rattus norvegicus [36] = test: Distribution of the [125I]-labeled compound in blood of female Fischer 344 rat 4 hr after intravenous administration.; assay type: ADME, organism-based; conditions: in vivo; in short: as §1
Rattus norvegicus [37] = test: Ratio of the distribution of [125I]-labeled compound in heart/blood of female Fischer 344 rat 1 hr after intravenous administration.; assay type: ADME, organism-based; conditions: other tissue; in short: as §1
Rattus norvegicus [38] = test: Distribution of the [125I]-labeled compound in thyroid of female Fischer 344 rat 1 day after intravenous administration.; assay type: ADME, organism-based, Thyroid gland; conditions: in vivo, 24 h; in short: as §1
Rattus norvegicus [39] = test: Ratio of the distribution of [125I]-labeled compound in heart/blood of female Fischer 344 rat 1 day after intravenous administration.; assay type: ADME, organism-based; conditions: other tissue, 24 h; in short: as §1
Rattus norvegicus [40] = test: Distribution of the [125I]-labeled compound in heart tissue of female Fischer 344 rat 120 min after intravenous administration. Value in the parentheses is ratio of distribution in heart and blood; assay type: ADME, organism-based; conditions: in vivo, 2 h
In short: (§2)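 Radioiodinated ([125I]) fatty acid formulated in 6% bovine serum albumin solution (10% EtOH), passed through a 0.22-µm filter, injected into a lateral tail vein of female Fischer 344 rats. Tissues taken at set times post-injection; radioactivity expressed as percent injected dose/g tissue (mean, range), with heart:blood ratio calculated from heart and blood values.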

Rattus norvegicus [41] = test: Distribution of the [125I]-labeled compound in heart tissue of female Fischer 344 rat 5 min after intravenous administration. Value in the parentheses is ratio of distribution in heart and blood; assay type: ADME, organism-based; conditions: in vivo; in short: as §2

Injected dose/g tissue (Rattus norvegicus [1]): 3.17%
Injected dose/g tissue (Rattus norvegicus [2]): 4.83%
Injected dose/g tissue (Rattus norvegicus [3]): 4.04%
Injected dose/g tissue (Rattus norvegicus [4]): 0.07%
Injected dose/g tissue (Rattus norvegicus [5]): 0.82%
Heart/blood ratio (Rattus norvegicus [6]): 3.5
Injected dose/g tissue (Rattus norvegicus [7]): 0.3%
Injected dose/g tissue (Rattus norvegicus [8]): 0.32%
Injected dose/g tissue (Rattus norvegicus [9]): 3.08%
Injected dose/g tissue (Rattus norvegicus [10]): 0.6%
Injected dose/g tissue (Rattus norvegicus [11]): 0.4%
Injected dose/g tissue (Rattus norvegicus [12]): 0.63%
Injected dose/g tissue (Rattus norvegicus [13]): 0.32%
Injected dose/g tissue (Rattus norvegicus [14]): 20.88%
Injected dose/g tissue (Rattus norvegicus [15]): 0.62%
Injected dose/g tissue (Rattus norvegicus [16]): 0.28%
Heart/blood ratio (Rattus norvegicus [17]): 6.6
Injected dose/g tissue (Rattus norvegicus [18]): 1.03%
Injected dose/g tissue (Rattus norvegicus [19]): 0.82%
Injected dose/g tissue (Rattus norvegicus [20]): 9.29%
Injected dose/g tissue (Rattus norvegicus [21]): 1.72%
Injected dose/g tissue (Rattus norvegicus [22]): 0.94%
ratio (Rattus norvegicus [23]): 10.6 and 6.7
Injected dose/g tissue (Rattus norvegicus [24]): 153%
Injected dose/g tissue (Rattus norvegicus [25]): 7.81%
Injected dose/g tissue (Rattus norvegicus [26]): 27.18%
Injected dose/g tissue (Rattus norvegicus [27]): 0.59%
Injected dose/g tissue (Rattus norvegicus [28]): 2.69%
Injected dose/g tissue (Rattus norvegicus [29]): 0.7%
Injected dose/g tissue (Rattus norvegicus [30]): 2.09%
Injected dose/g tissue (Rattus norvegicus [31]): 1.02%
Injected dose/g tissue (Rattus norvegicus [32]): 0.28%
Injected dose/g tissue (Rattus norvegicus [33]): 0.55%
Injected dose/g tissue (Rattus norvegicus [34]): 8.65%
Injected dose/g tissue (Rattus norvegicus [35]): 61%
Injected dose/g tissue (Rattus norvegicus [36]): 0.27%
Heart/blood ratio (Rattus norvegicus [37]): 7.6
Injected dose/g tissue (Rattus norvegicus [38]): 350%
Heart/blood ratio (Rattus norvegicus [39]): 4.8
Structure (SMILES): O=C(O)CCCCCCCCCCCCCCC/C=C/I

Structure (SMILES): O=C(O)CCCCCCCCC[Te]CCCCC/C=C/I
Injected dose/g tissue (Rattus norvegicus [40]): 3.8%
Injected dose/g tissue (Rattus norvegicus [41]): 3.1%

Structure (SMILES): O=C(O)CCCCCCC[Te]CCCCCCC/C=C/I
Injected dose/g tissue (Rattus norvegicus [40]): 3.9%
Injected dose/g tissue (Rattus norvegicus [41]): 4.8%

Structure (SMILES): O=C(O)CCCCC[Te]CCCCCCCCC/C=C/I
Injected dose/g tissue (Rattus norvegicus [40]): 2.9%
Injected dose/g tissue (Rattus norvegicus [41]): 3.5%

Structure (SMILES): O=C(O)CCCCCCCCCCC[Te]CCC/C=C/I
Injected dose/g tissue (Rattus norvegicus [40]): 1%
Injected dose/g tissue (Rattus norvegicus [41]): 1.5%

Structure (SMILES): O=C(O)CCC[Te]CCCCCCCCCCC/C=C/I
Injected dose/g tissue (Rattus norvegicus [40]): 3.6%
Injected dose/g tissue (Rattus norvegicus [41]): 3.9%
